How the values were obtained:
HeLa [1] = experiment: The compound was tested in vitro for antitumor activity(50% inhibition of tumor cell growth) against HeLa human cell lines after 72 hr; assay type: functional; conditions: read-out: ID50 (the source's name)
In short: (§1)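 5 × 10^5 exponentially growing human tumour cells were exposed to a range of drug concentrations for the stated time (72 or 144 h), then counted on a Coulter counter. ID50 is the concentration in the culture medium giving 50% inhibition of cell growth relative to untreated controls.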

P388 [2] = experiment: (§2) The compound was tested in vitro for antitumor activity(50% inhibition of tumor cell growth) against the P388 murine cell lines after 72 hours; assay type: functional; conditions: Mus musculus, P388, 72 h; read-out: ID50 (the source's name)
In short: (§3)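 Murine leukemia cells (P388, the doxorubicin-resistant subline P388/DX, or L1210) were grown as suspension cultures in 1640 medium with 10% fetal calf serum, 20 µM 2-mercaptoethanol, […] and antibiotics, at 37 °C in humidified 5% CO2. 5 × 10^5 exponentially growing cells were exposed to a range of drug concentrations for 72 h, then Coulter-counted. ID50 is the concentration giving 50% growth inhibition versus untreated controls.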

L1210 [3] = experiment: (§4) The compound was tested in vitro for antitumor activity(50% inhibition of tumor cell growth) against the L1210 murine cell lines after 72 hours; assay type: functional; conditions: Mus musculus, L1210, 72 h; read-out: ID50 (the source's name); in short: as §3
KB [4] = experiment: The compound was tested in vitro for antitumor activity(50% inhibition of tumor cell growth) against KB human cell lines after 144 hr; assay type: functional; conditions: read-out: ID50 (the source's name)
In short: (§5)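 5 × 10^5 exponentially growing cells exposed to varying drug concentrations for 144 h, then counted with a Coulter counter. ID50 is the drug concentration in culture medium giving 50% inhibition of cell growth versus untreated controls.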

Mus musculus [5] = organism: Mus musculus; experiment: (§6) The compound was tested in vitro for antitumor activity(50% inhibition of tumor cell growth) against the P388/doxorubicin resistant murine cell lines after 72 hours; assay type: functional; conditions: P388, 72 h, read-out: ID50 (the source's name); in short: as §3
HeLa [6] = experiment: The compound was tested in vitro for antitumor activity(50% inhibition of tumor cell growth) against HeLa human cell lines after 144 hr; assay type: functional; conditions: read-out: ID50 (the source's name); in short: as §5
KB [7] = experiment: The compound was tested in vitro for antitumor activity(50% inhibition of tumor cell growth) against KB human cell lines after 72 hr; assay type: functional; conditions: read-out: ID50 (the source's name); in short: as §1
Mus musculus [8] = organism: Mus musculus; experiment: as §6; assay type: functional; conditions: P388, 72 h, read-out: ID50 (the source's name); remark: listed apart in the source
In short: (§7)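 Suspension cultures were grown in 1640 medium with 10% fetal calf serum, 20 µM 2-mercaptoethanol, […] and antibiotics at 37 °C in 5% CO2. 5×10^5 exponentially growing cells were exposed to varying drug concentrations for 72 h, then counted with a Coulter counter. ID50 is the concentration giving 50% growth inhibition versus untreated controls.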

L1210 [9] = experiment: as §4; assay type: functional; conditions: Mus musculus, L1210, 72 h; read-out: ID50 (the source's name); in short: as §7; remark: listed apart in the source
P388 [10] = experiment: as §2; assay type: functional; conditions: Mus musculus, P388, 72 h; read-out: ID50 (the source's name); in short: as §7; remark: listed apart in the source
Mus musculus [11] = experiment: Antitumor activity against leukemia P388/DX cells at 300.0 mg/kg/day expressed as mean survival of treated mice (T) to untreated (C) was reported; assay type: functional
In short: (§8)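 BDF1 mice given 10^6 doxorubicin-resistant P388 cells ip. Compound was dissolved in distilled water just before use and given ip daily for 9 days from 24 h post-inoculation. %T/C = median survival of treated/control ×100, with 125 significant. Toxic deaths were judged by gross autopsy, mainly from reduced spleen and liver size.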

Mus musculus [12] = experiment: Antitumor activity against leukemia P388/DX cells at 300.0 mg/kg/day expressed as toxic deaths in mice was reported; 8/20 mice; conditions: in vivo
L1210 [13] = experiment: Antitumor activity against leukemia L1210 cells at 75.0 mg/kg/day expressed as Number of mice died for toxicity to number of treated mice; 0/10 mice; assay type: functional, Mus musculus
Mus musculus [14] = experiment: Antitumor activity against leukemia P388/DX cells at 150.0 mg/kg/day expressed as mean survival of treated mice (T) to untreated (C) was reported; assay type: functional; in short: as §8
Mus musculus [15] = experiment: Antitumor activity against leukemia P388/DX cells at 150.0 mg/kg/day expressed as toxic deaths in mice was reported; 2/20 mice; conditions: in vivo
L1210 [16] = experiment: Antitumor activity against leukemia L1210 cells at 75.0 mg/kg/day expressed as mean survival of treated mice (T) compared to untreated (C) was reported; assay type: functional, Mus musculus
Mus musculus [17] = experiment: Antitumor activity against leukemia P388/DX cells at 100.0 mg/kg/day expressed as mean survival of treated mice (T) to untreated (C) was reported; assay type: functional; in short: as §8
L1210 [18] = experiment: Antitumor activity against leukemia L1210 cells at 150.0 mg/kg/day expressed as Number of mice died for toxicity to number of treated mice; 0/10 mice; assay type: functional, Mus musculus
Mus musculus [19] = experiment: Antitumor activity against leukemia P388/DX cells at 100.0 mg/kg/day expressed as toxic deaths in mice was reported; 0/10 mice; assay type: functional; in short: as §8
L1210 [20] = experiment: Antitumor activity against leukemia L1210 cells at 150.0 mg/kg/day expressed as mean survival of treated mice (T) to untreated (C) was reported; assay type: functional, Mus musculus
Mus musculus [21] = experiment: Antitumor activity against leukemia P388/DX cells at 3.1 mg/kg/day expressed as mean survival of treated mice (T) to untreated (C) was reported; assay type: functional
In short: (§9)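 BDF1 mice given 10^6 doxorubicin-resistant P388 cells ip; the line was kept by weekly ip passage with doxorubicin. Compound was dissolved in distilled water just before use and given ip daily for 7 days from 24 h post-inoculation; 10 mice per dose. %T/C = median survival of treated/control ×100, with 125 significant. Toxicity was judged by autopsy (spleen and liver shrinkage).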

Mus musculus [22] = experiment: Antitumor activity against leukemia P388/DX cells at 12.5 mg/kg/day expressed as toxic deaths in mice was reported; 0/10 mice; assay type: functional; in short: as §9
Mus musculus [23] = experiment: Antitumor activity against leukemia P388/DX cells at 6.3 mg/kg/day expressed as mean survival of treated mice (T) to untreated (C) was reported; assay type: functional; in short: as §9
Mus musculus [24] = experiment: Antitumor activity against leukemia P388/DX cells at 3.1 mg/kg/day expressed as toxic deaths in mice was reported; 0/10 mice; assay type: functional; in short: as §9
L1210 [25] = experiment: Antitumor activity against leukemia L1210 cells at 6.3 mg/kg/day expressed as Number of mice died for toxicity to number of treated mice; 0/10 mice; assay type: functional, Mus musculus
L1210 [26] = experiment: Antitumor activity against leukemia L1210 cells at 25.0 mg/kg/day expressed as mean survival of treated mice (T) to untreated (C) was reported; assay type: functional, Mus musculus
L1210 [27] = experiment: Antitumor activity against leukemia L1210 cells at 12.5 mg/kg/day expressed as Number of mice died for toxicity to number of treated mice; 0/10 mice; assay type: functional, Mus musculus
Mus musculus [28] = experiment: Antitumor activity against leukemia P388/DX cells at 12.5 mg/kg/day expressed as mean survival of treated mice (T) to untreated (C) was reported; assay type: functional; in short: as §9
L1210 [29] = experiment: Antitumor activity against leukemia L1210 cells at 6.3 mg/kg/day expressed as mean survival of treated mice (T) to untreated (C) was reported; assay type: functional, Mus musculus
L1210 [30] = experiment: Antitumor activity against leukemia L1210 cells at 12.5 mg/kg/day expressed as mean survival of treated mice (T) to untreated (C) was reported; assay type: functional, Mus musculus
Mus musculus [31] = experiment: Antitumor activity against leukemia P388/DX cells at 6.3 mg/kg/day expressed as toxic deaths in mice was reported; 0/10 mice; assay type: functional; in short: as §9
L1210 [32] = experiment: Antitumor activity against leukemia L1210 cells at 25.0 mg/kg/day expressed as Number of mice died for toxicity to number of treated mice; 6/10 mice; assay type: organism-based; conditions: mouse, in vivo

| Structure (SMILES) | IC50 (HeLa [1]) | IC50 (P388 [2]) | IC50 (L1210 [3]) | IC50 (KB [4]) | IC50 (Mus musculus [5]) | IC50 (HeLa [6]) | IC50 (KB [7]) | further results |
| --- | --- | --- | --- | --- | --- | --- | --- | --- |
| Nc1ncnc2c1ncn2[C@@H]1O[C@H](CO)[C@@H](O)[C@H]1O [ADENOSINE] | 46000 nM | 12700 nM | 23600 nM | 25400 nM | 10800 nM | 27700 nM | 89800 nM | – |
| Nc1ccn([C@@H]2O[C@H](CO)[C@@H](O)[C@@H]2O)c(=O)n1 [CYTARABINE] | 600 nM | 20 nM | 20 nM | 1100 nM | 10 nM | 100 nM | 1000 nM | – |
| O=c1[nH]cc(F)c(=O)[nH]1 [FLUOROURACIL] | 6100 nM | – | – | 2000 nM | – | 800 nM | 13800 nM | IC50 (Mus musculus [8]): 100 nM; IC50 (L1210 [9]): 400 nM; IC50 (P388 [10]): 300 nM |
| O=[N+]([O-])c1ccnc2c1ncn2C1O[C@H](CO)[C@@H](O)[C@H]1O (some centres not stated) | 64100 nM | 12500 nM | 11800 nM | 13100 nM | 8100 nM | 27000 nM | 33800 nM | T/C (Mus musculus [11]): 22%; Activity (Mus musculus [12]): 8; Activity (L1210 [13]): 0; T/C (Mus musculus [14]): 97%; Activity (Mus musculus [15]): 2; T/C (L1210 [16]): 106%; T/C (Mus musculus [17]): 95%; Activity (L1210 [18]): 0; Activity (Mus musculus [19]): 0; T/C (L1210 [20]): 106% |
| Nc1ccnc2c1ncn2[C@@H]1O[C@H](CO)[C@@H](O)[C@H]1O | 1200 nM | 1100 nM | 1800 nM | 600 nM | 400 nM | 1200 nM | 300 nM | T/C (Mus musculus [21]): 106%; Activity (Mus musculus [22]): 0; T/C (Mus musculus [23]): 106%; Activity (Mus musculus [24]): 0; Activity (L1210 [25]): 0; T/C (L1210 [26]): 88%; Activity (L1210 [27]): 0; T/C (Mus musculus [28]): 111%; T/C (L1210 [29]): 100%; T/C (L1210 [30]): 113%; Activity (Mus musculus [31]): 0; Activity (L1210 [32]): 6 |

From ChEMBL document CHEMBL1123889, “Improved synthesis and antitumor activity of 1-deazaadenosine” (J Med Chem, 1987)
